The structures appear in SMILES notation.

The source of these data is ChEMBL document CHEMBL1131140, “Synthesis and antimalarial activities of fluoroalkyl derivatives of dihydroartemisinin” (J Med Chem, 1998).

The test system of this test is Plasmodium falciparum. The experiment in a line: In vitro antimalarial activity for Plasmodium falciparum W-2. Format: functional, organism-based. The essentials:
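P. falciparum W-2 cultured in A+ human erythrocytes, RPMI with 10% A+ human serum, 25 mM HEPES, 25 mM NaHCO3, 37 °C, 10% O2/6% CO2/84% N2. Assay at 0.5% parasitemia, 1.5% hematocrit; 2-fold dilutions (methanol stocks), final 1.6–200 nM in triplicate; [3H]hypoxanthine uptake over 42 h; IC50 by nonlinear regression of log dose–response; mean of ≥3 experiments.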
In general, IC50 refers to the midpoint of a concentration-inhibition curve. For the compound `CCOC(=O)C(OC1O[C@@H]2OC3(C)CC[C@H]4[C@H](C)CC[C@@H]([C@H]1C)[C@@]24OO3)C(F)(F)F` (single isomer, unassigned), 61 nM corresponded to half-maximal inhibition (IC50). On to `C[C@H]1C(OCC(F)(F)F)O[C@@H]2OC3(C)CC[C@H]4[C@H](C)CCC1[C@@]24OO3` (single isomer, unassigned), for which the midpoint of inhibition, the IC50, lay at 31 nM.

`COC1O[C@@H]2OC3(C)CC[C@H]4[C@H](C)CC[C@@H]([C@H]1C)[C@@]24OO3` (single isomer, unassigned) showed an IC50 of 7.5 nM. As for `CC(OC1O[C@@H]2OC3(C)CC[C@H]4[C@H](C)CC[C@@H]([C@H]1C)[C@@]24OO3)C(F)(F)F` (single isomer, unassigned), the figure is 35 nM; as for `C[C@@H]1CC[C@H]2[C@@H](C)C(OC(C(F)(F)F)C(F)(F)F)O[C@@H]3OC4(C)CC[C@@H]1[C@]32OO4` (single isomer, unassigned), 34 nM. In the case of `CO[C@H]1O[C@@H]2O[C@@]3(C)CC[C@H]4[C@H](C)CC[C@@H]([C@H]1C)[C@@]24OO3` [ARTEMETHER], the IC50 is 5.4 nM. The same measure for `C[C@@H]1CC[C@H]2[C@@H](C)C(OCC(F)(F)C(F)(F)F)O[C@@H]3OC4(C)CC[C@@H]1[C@]32OO4` (single isomer, unassigned): 27 nM. As for `C[C@@H]1CC[C@H]2[C@@H](C)[C@](O)(C(F)(F)F)O[C@@H]3OC4(C)CC[C@@H]1[C@]32OO4` (single isomer, unassigned), the figure is 2.6 nM; as for `C[C@@H]1CC[C@H]2[C@@H](C)C(OC(c3ccccc3)C(F)(F)F)O[C@@H]3OC4(C)CC[C@@H]1[C@]32OO4` (single isomer, unassigned), 66 nM. As for `C[C@@H]1CC[C@H]2[C@@H](C)C(OCC(F)(F)C(F)(F)C(F)(F)F)O[C@@H]3OC4(C)CC[C@@H]1[C@]32OO4` (single isomer, unassigned), the figure is 36 nM; as for `C[C@@H]1CC[C@H]2[C@@H](C)C(OCC(F)(F)C(F)C(F)(F)F)O[C@@H]3OC4(C)CC[C@@H]1[C@]32OO4` (single isomer, unassigned), 34 nM; as for `C[C@@H]1CC[C@H]2[C@@H](C)C(OC(c3ccccc3)(C(F)(F)F)C(F)(F)F)O[C@@H]3OC4(C)CC[C@@H]1[C@]32OO4` (single isomer, unassigned), 38 nM.
